Activity calls are given as the source filed them.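 How the source made its calls, unless noted: active means viability loss from added drug above about 55%, and viability with drug at most 40%, in both replicates (limit read from the data, passing the limit was not always enough); inconclusive means both conditions met in only one replicate; inactive means neither replicate meets both conditions.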
Assays:
[1] = Her2 expression decrease, cell viability multiplex – SKBR3 breast tumor cells, AlphaScreen, ATP viability, primary screen (AID 461;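 active means Her2 level under about 52% in both replicate screens, with viability over 70% of control, limit read from the data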;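 on Her2 level: lower value means less Her2 protein in the cells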;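 on viability: percent of carrier control wells set as 100% viability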); conditions: SKBR3 Her2 protein level, 18-24 h, measured here: SKBR3 viability, ATP luminescence, at 10 µM
[2] = target: Receptor tyrosine-protein kinase erbB-2 (Homo sapiens) (UniProt P04626); experiment: as above; conditions: 18-24 h, at 10 µM, stronger effect = lower value
Sequence of Receptor tyrosine-protein kinase erbB-2 (Homo sapiens) (P04626 whole entry, looked up): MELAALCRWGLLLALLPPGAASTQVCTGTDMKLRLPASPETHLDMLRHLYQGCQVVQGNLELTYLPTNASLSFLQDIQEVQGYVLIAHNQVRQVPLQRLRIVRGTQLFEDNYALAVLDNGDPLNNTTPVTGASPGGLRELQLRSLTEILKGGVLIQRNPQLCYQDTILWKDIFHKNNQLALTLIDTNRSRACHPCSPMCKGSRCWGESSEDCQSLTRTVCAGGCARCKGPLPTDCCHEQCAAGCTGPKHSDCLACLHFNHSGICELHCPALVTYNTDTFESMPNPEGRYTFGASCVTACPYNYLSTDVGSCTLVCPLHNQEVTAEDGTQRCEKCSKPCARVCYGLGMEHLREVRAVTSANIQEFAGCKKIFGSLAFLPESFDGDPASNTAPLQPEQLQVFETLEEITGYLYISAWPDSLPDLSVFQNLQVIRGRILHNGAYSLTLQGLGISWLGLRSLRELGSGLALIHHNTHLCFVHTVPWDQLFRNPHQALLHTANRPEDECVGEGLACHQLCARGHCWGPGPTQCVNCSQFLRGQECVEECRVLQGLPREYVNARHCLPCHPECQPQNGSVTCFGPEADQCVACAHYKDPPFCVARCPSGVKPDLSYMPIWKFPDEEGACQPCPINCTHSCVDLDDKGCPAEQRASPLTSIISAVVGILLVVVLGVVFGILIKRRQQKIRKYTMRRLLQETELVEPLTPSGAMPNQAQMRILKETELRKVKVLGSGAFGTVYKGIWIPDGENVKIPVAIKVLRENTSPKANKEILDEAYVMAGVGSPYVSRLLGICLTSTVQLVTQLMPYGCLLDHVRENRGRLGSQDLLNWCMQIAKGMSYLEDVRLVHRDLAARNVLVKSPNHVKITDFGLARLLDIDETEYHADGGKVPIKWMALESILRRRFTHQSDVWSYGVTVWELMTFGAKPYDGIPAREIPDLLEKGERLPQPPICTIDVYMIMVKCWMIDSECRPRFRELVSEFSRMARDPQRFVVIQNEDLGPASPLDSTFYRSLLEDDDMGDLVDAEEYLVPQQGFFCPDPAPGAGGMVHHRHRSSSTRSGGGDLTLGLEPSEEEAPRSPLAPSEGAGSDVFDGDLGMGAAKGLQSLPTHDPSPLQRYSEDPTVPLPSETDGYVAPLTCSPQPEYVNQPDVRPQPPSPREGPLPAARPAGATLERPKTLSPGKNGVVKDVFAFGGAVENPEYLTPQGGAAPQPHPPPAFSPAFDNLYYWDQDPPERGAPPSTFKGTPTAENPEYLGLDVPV

[3] = reduced viability of SK-BR-3 breast cancer cells – cell-based, 24 h, human, pilot screen (AID 572;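 active means viability at or below 10% of carrier control in both of two separate runs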;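 further: compound exposure lasted between 18 and 24 h rather than exactly 24 h; 100% = carrier-treated control wells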); conditions: SK-BR-3 viability, CellTiter-Glo luminescence, at 10 µM, stronger effect = lower value
[4] = H69AR cell proliferation blockers – human, duplicate replicates, primary screen (AID 580;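 active means viability at or under a set limit in both replicates, limit being median viability minus 3 SD, cut at about 48% in these data, passing the limit was not always enough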;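 further: 100% = mean luminescence of untreated wells and 0% = no signal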); conditions: H69AR lung tumor cells viability, ATP luminescence, 72 h; at 10 µM; stronger effect = lower value
[5] = MRP1 drug-resistance reversers in H69AR cells – cell-based, doxorubicin co-treatment, pilot screen (AID 601); conditions: CellTiter-Glo, 72 h, at 10 µM; for differential viability (reversal): stronger effect = higher value
[6] = yeast transport mutant growth inhibition pilot in 384-well plates, post-Golgi transport modulator project (AID 636; in the data active means inhibition above about 31%); conditions: absorbance 615 nm, about 18 h, stronger effect = higher value
[7] = growth suppression of yeast trafficking mutant, preliminary HTS, modulators of trafficking downstream of Golgi apparatus project, 1536-format plate, OD 615 nm (AID 637; in the data active means inhibition above about 30%); conditions: yeast transport mutant growth, absorbance 615 nm, 18 h; stronger effect = higher value
[8] = HUVEC growth inhibition – cell-based, human, primary screen (AID 575;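 active means viability at or below 30% in both replicate assays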;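 further: 100% = median of untreated cell wells with 0.1% DMSO on each plate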); conditions: HUVEC proliferation, CellTiter-Glo luminescence, 72 h; at 10 µM; stronger effect = lower value
How it was run: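 Timing: 72 h treatment at 37 °C; material: HUVEC primary cells; technique: CellTiter-Glo luminescence measuring cellular ATP; controls: vehicle and MePR control wells; measure: percent of median DMSO-control luminescence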

[9] = H69AR cells + 2 uM doxorubicin, measured here: viability with 2 uM doxorubicin, stronger effect = lower value
[10] = H69AR cells, compound alone cytotoxicity

Structure (SMILES)	viability [1]	Her2 level [2]	viability [3]	viability [4]	differential viability (reversal) ([5]; H69AR cells + 2 uM doxorubicin)	viability [5, 9]	viability [5, 10]	inhibition [6]	inhibition [7]	viability [8]
CN(C)CC(O)COc1ccc(-c2ccc(C#N)cc2)cc1 (stereo unspecified)	79.5%	109% (inactive)	79.5% (inactive)	96% (inactive)	14.3% (inactive)	81.8%	96%	0.27% (inactive)	-6.61% (inactive)	
C/C(Cl)=C/Cn1c(SCc2ccc(Cl)cc2)nc2c1c(=O)[nH]c(=O)n2C	102%	110% (inactive)	102% (inactive)		-6.12% (inactive)	60.4%	54.3%	-1.33% (inactive)	-7.1% (inactive)	78.8% (inactive)
CCOC(=O)c1cnc(-n2nc(C)cc2C)nc1NC(C)c1ccccc1 (stereo unspecified)	153%	65% (inactive)	153% (inactive)	10.1% (active)	-1.17% (inactive)	11.3%	10.1%	-3.16% (inactive)	14.3% (inactive)	
O=C(Nc1ccc(S(=O)(=O)N2CCCCCC2)cc1)c1ccco1	94.5%	89.5% (inactive)	94.5% (inactive)	97.1% (inactive)	2.81% (inactive)	94.3%	97.1%	-1.17% (inactive)	6.07% (inactive)	
CCOC(=O)c1sc2nc(N3CCCC3)c3c(c2c1N)CC(C)(C)OC3	75.5%	80.5% (inactive)	75.5% (inactive)		-12.8% (inactive)	65.9%	53.1%	-7.92% (inactive)	-9.83% (inactive)	58.8% (inactive)
COc1cccc(-c2cc3nc4c(c(N5CCC6(CC5)OCCO6)n3n2)CCCC4)c1	124%	67.5% (inactive)	124% (inactive)	58.5% (inactive)	-3.45% (inactive)	61.9%	58.5%	35.3% (active)	21.6% (inactive)	
CCOC(=O)N1CCC(NC(=O)c2ccc3nc(N4CCOCC4)sc3c2)CC1	102%	105% (inactive)	102% (inactive)	97.1% (inactive)	-2.62% (inactive)	99.7%	97.1%	-4.74% (inactive)	-0.32% (inactive)	
COc1ccc(CNc2oc(COc3ccccc3Cl)nc2C#N)cc1	84%	68.5% (inactive)	84% (inactive)	87.3% (inactive)	-4.78% (inactive)	92.1%	87.3%	0.26% (inactive)	14.1% (inactive)	
COc1ccc(Br)cc1C1N2CC3(C)CN1CC(C)(C2)C3=O (stereo unspecified)	114%	89.5% (inactive)	114% (inactive)		-33% (inactive)	87.3%	54.3%	-5.97% (inactive)	-3.61% (inactive)	97.1% (inactive)
CCCc1cc(-c2n[nH]c(C)c2-c2ccc(C(=O)OCC)o2)c(O)cc1O	78%	72% (inactive)	78% (inactive)		-10.2% (inactive)	38.2%	28%	-4.74% (inactive)	1.45% (inactive)	39.4% (inactive)
Cc1nn(-c2nc3ccccc3s2)c(C)c1Oc1ccccc1O	102%	79.5% (inactive)	102% (inactive)		-6.93% (inactive)	67%	60%	-6.13% (inactive)	-0.63% (inactive)	20.3% (active)
Cc1ccc(S(=O)(=O)c2cc3c(=O)n4ccccc4nc3n(CC3CCCO3)c2=N)cc1C (stereo unspecified)	83%	77.5% (inactive)	83% (inactive)		2.4% (inactive)	53.5%	55.9%	-4.86% (inactive)	2.95% (inactive)	69.9% (inactive)
CO[C@H]1C=CO[C@@]2(C)Oc3c(C)c(O)c4c(O)c(c(C=NN5CCN(C)CC5)c(O)c4c3C2=O)NC(=O)C(C)=CC=C[C@H](C)[C@H](O)[C@@H](C)[C@@H](O)[C@@H](C)[C@H](OC(C)=O)[C@@H]1C	90.5%	85.5% (inactive)	90.5% (inactive)	88.9% (inactive)	1.53% (inactive)	87.3%	88.9%			
CCOC(=O)c1cnn(-c2sc(C(=O)OCC)c(C)c2C(=O)OCC)c1N	95%	93.5% (inactive)	95% (inactive)	15.8% (active)	-25.8% (inactive)	41.6%	15.8%	0.27% (inactive)	-4.6% (inactive)	
Cn1c(-c2ccc(C(C)(C)C)cc2)n[nH]c1=S	106%	106% (inactive)	106% (inactive)	82.1% (inactive)	1.74% (inactive)	80.4%	82.1%	-4.68% (inactive)	-2.13% (inactive)	
Nc1ncnc2oc(-c3ccco3)c(-c3ccco3)c12	96.5%	77% (inactive)	96.5% (inactive)	75.7% (inactive)	7.29% (inactive)	68.4%	75.7%	-0.13% (inactive)	-4.03% (inactive)	
c1ccc(CN2CCN(c3ncnc4c3[nH]c3ccccc34)CC2)cc1	121%	47% (active)	121% (inactive)	60.6% (inactive)	-22.6% (inactive)	83.2%	60.6%	-6% (inactive)	2.1% (inactive)	
